{"source": "ChEMBL document CHEMBL4138271", "about": "“Crystal Structures and Human Leukemia Cell Apoptosis Inducible Activities of Parthenolide Analogues Isolated from Piptocoma rufescens” (J Nat Prod, 2018)", "key": {"[1]": {"test_system": "MOLM-13", "assay": "Cytotoxicity against human MOLM13 cells after 72 hrs by MTS assay", "format": "functional, cell-based", "settings": "MOLM-13, 72 h"}, "[2]": {"test_system": "EOL1", "assay": "Cytotoxicity against human EOL-1 cells after 72 hrs by MTS assay", "format": "functional, cell-based", "settings": "EOL1, 72 h"}, "[3]": {"test_system": "HT-29", "assay": "Cytotoxicity against human HT-29 cells after 72 hrs by MTS assay", "format": "functional, cell-based", "settings": "HT-29, 72 h"}, "[4]": {"test_system": "MOLM-13", "assay": "Synergistic antileukemic activity against human MOLM13 cells assessed as concentration required for <= 75% cell survival after 72 hrs in presence of midostaurin by CellTiter 96 AQueous One solution cell proliferation assay", "format": "functional"}, "[5]": {"test_system": "EOL1", "assay": "Synergistic antileukemic activity against human EOL-1 cells assessed as concentration required for <= 75% cell survival after 72 hrs in presence of midostaurin by CellTiter 96 AQueous One solution cell proliferation assay", "format": "functional"}, "[6]": {"test_system": "MOLM-13", "assay": "Induction of apoptosis in human MOLM13 cells assessed as live cells at 0.26 uM after 24 hrs by Annexin-V FITC/7-AAD staining based flow cytometric method (reference value: 86.8%)", "format": "functional"}, "[7]": {"test_system": "MOLM-13", "assay": "Induction of apoptosis in human MOLM13 cells assessed as early apoptotic cells at 0.26 uM after 24 hrs by Annexin-V FITC/7-AAD staining based flow cytometric method (reference value: 11.8%)", "format": "functional"}, "[8]": {"test_system": "MOLM-13", "assay": "Induction of apoptosis in human MOLM13 cells assessed as late apoptotic cells at 0.26 uM after 24 hrs by Annexin-V FITC/7-AAD staining based flow cytometric method (reference value: 1.43%)", "format": "functional"}, "[9]": {"test_system": "MOLM-13", "assay": "Induction of apoptosis in human MOLM13 cells assessed as necrotic cells at 0.26 uM after 24 hrs by Annexin-V FITC/7-AAD staining based flow cytometric method (reference value: 0%)", "format": "functional"}, "[10]": {"test_system": "MOLM-13", "assay": "Induction of apoptosis in human MOLM13 cells assessed as live cells at 0.59 uM after 24 hrs by Annexin-V FITC/7-AAD staining based flow cytometric method (reference value: 86.8%)", "format": "functional"}, "[11]": {"test_system": "MOLM-13", "assay": "Induction of apoptosis in human MOLM13 cells assessed as early apoptotic cells at 0.59 uM after 24 hrs by Annexin-V FITC/7-AAD staining based flow cytometric method (reference value: 11.8%)", "format": "functional"}, "[12]": {"test_system": "MOLM-13", "assay": "Induction of apoptosis in human MOLM13 cells assessed as late apoptotic cells at 0.59 uM after 24 hrs by Annexin-V FITC/7-AAD staining based flow cytometric method (reference value: 1.43%)", "format": "functional"}, "[13]": {"test_system": "MOLM-13", "assay": "Induction of apoptosis in human MOLM13 cells assessed as necrotic cells at 0.59 uM after 24 hrs by Annexin-V FITC/7-AAD staining based flow cytometric method (reference value: 0%)", "format": "functional"}, "[14]": {"test_system": "MOLM-13", "assay": "Induction of apoptosis in human MOLM13 cells assessed as live cells at 1.8 uM after 24 hrs by Annexin-V FITC/7-AAD staining based flow cytometric method (reference value: 86.8%)", "format": "functional"}, "[15]": {"test_system": "MOLM-13", "assay": "Induction of apoptosis in human MOLM13 cells assessed as early apoptotic cells at 1.8 uM after 24 hrs by Annexin-V FITC/7-AAD staining based flow cytometric method (reference value: 11.8%)", "format": "functional"}, "[16]": {"test_system": "MOLM-13", "assay": "Induction of apoptosis in human MOLM13 cells assessed as late apoptotic cells at 1.8 uM after 24 hrs by Annexin-V FITC/7-AAD staining based flow cytometric method (reference value: 1.43%)", "format": "functional"}, "[17]": {"test_system": "MOLM-13", "assay": "Induction of apoptosis in human MOLM13 cells assessed as necrotic cells at 1.8 uM after 24 hrs by Annexin-V FITC/7-AAD staining based flow cytometric method (reference value: 0%)", "format": "functional"}, "[18]": {"test_system": "EOL1", "assay": "Induction of apoptosis in human EOL-1 cells assessed as live cells at 0.26 uM after 24 hrs by Annexin-V FITC/7-AAD staining based flow cytometric method (reference value: 97.5%)", "format": "functional"}, "[19]": {"test_system": "EOL1", "assay": "Induction of apoptosis in human EOL-1 cells assessed as early apoptotic cells at 0.26 uM after 24 hrs by Annexin-V FITC/7-AAD staining based flow cytometric method (reference value: 1.94%)", "format": "functional"}, "[20]": {"test_system": "EOL1", "assay": "Induction of apoptosis in human EOL-1 cells assessed as late apoptotic cells at 0.26 uM after 24 hrs by Annexin-V FITC/7-AAD staining based flow cytometric method (reference value: 0.535%)", "format": "functional"}, "[21]": {"test_system": "EOL1", "assay": "Induction of apoptosis in human EOL-1 cells assessed as necrotic cells at 0.26 uM after 24 hrs by Annexin-V FITC/7-AAD staining based flow cytometric method (reference value: 0.032%)", "format": "functional"}, "[22]": {"test_system": "EOL1", "assay": "Induction of apoptosis in human EOL-1 cells assessed as live cells at 0.59 uM after 24 hrs by Annexin-V FITC/7-AAD staining based flow cytometric method (reference value: 97.5%)", "format": "functional"}, "[23]": {"test_system": "EOL1", "assay": "Induction of apoptosis in human EOL-1 cells assessed as early apoptotic cells at 0.59 uM after 24 hrs by Annexin-V FITC/7-AAD staining based flow cytometric method (reference value: 1.94%)", "format": "functional"}, "[24]": {"test_system": "EOL1", "assay": "Induction of apoptosis in human EOL-1 cells assessed as late apoptotic cells at 0.59 uM after 24 hrs by Annexin-V FITC/7-AAD staining based flow cytometric method (reference value: 0.535%)", "format": "functional"}, "[25]": {"test_system": "EOL1", "assay": "Induction of apoptosis in human EOL-1 cells assessed as necrotic cells at 0.59 uM after 24 hrs by Annexin-V FITC/7-AAD staining based flow cytometric method (reference value: 0.032%)", "format": "functional"}, "[26]": {"test_system": "EOL1", "assay": "Induction of apoptosis in human EOL-1 cells assessed as live cells at 1.8 uM after 24 hrs by Annexin-V FITC/7-AAD staining based flow cytometric method (reference value: 97.5%)", "format": "functional"}, "[27]": {"test_system": "EOL1", "assay": "Induction of apoptosis in human EOL-1 cells assessed as early apoptotic cells at 1.8 uM after 24 hrs by Annexin-V FITC/7-AAD staining based flow cytometric method (reference value: 1.94%)", "format": "functional"}, "[28]": {"test_system": "EOL1", "assay": "Induction of apoptosis in human EOL-1 cells assessed as late apoptotic cells at 1.8 uM after 24 hrs by Annexin-V FITC/7-AAD staining based flow cytometric method (reference value: 0.535%)", "format": "functional"}, "[29]": {"test_system": "EOL1", "assay": "Induction of apoptosis in human EOL-1 cells assessed as necrotic cells at 1.8 uM after 24 hrs by Annexin-V FITC/7-AAD staining based flow cytometric method (reference value: 0.032%)", "format": "functional"}, "[30]": {"test_system": "MOLM-13", "assay": "Induction of apoptosis in human MOLM13 cells assessed as caspase-3 activation at 10 uM after 72 hrs by immunoblotting analysis", "format": "functional, cell-based", "outline": "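MOLM-13 cells treated 72 h with test compounds at 10 μM or PKC412 at 10 nM. Cells washed in ice-cold PBS, lysed at 10^8 cells/mL in NP-40 hypertonic buffer (pH 7.5) with protease/phosphatase inhibitors, then run on SDS-PAGE and PVDF. Blots probed 12 h with rabbit monoclonal cleaved caspase-3 (Asp175), β-actin as loading control. Representative of three independent experiments.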"}, "[31]": {"test_system": "EOL1", "assay": "Induction of apoptosis in human EOL-1 cells assessed as caspase-3 activation at 10 uM after 72 hrs by immunoblotting analysis", "format": "functional, cell-based", "outline": "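EOL-1 cells (RPMI 1640, 10% FBS, 37 °C, 5% CO2) exposed 72 h; compounds at 10 μM, PKC412 at 10 nM. Harvested, PBS-washed, lysed in hypertonic NP-40 buffer with protease/phosphatase inhibitors; SDS-PAGE, PVDF transfer, rabbit monoclonal cleaved caspase-3 (Asp175) antibody 12 h, secondary 1 h, chemiluminescent detection; β-actin loading control. Representative blots of three independent experiments.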"}, "[32]": {"biological_target": "Transcription factor p65 (Homo sapiens) (UniProt Q04206)", "sequence (Q04206 whole entry)": "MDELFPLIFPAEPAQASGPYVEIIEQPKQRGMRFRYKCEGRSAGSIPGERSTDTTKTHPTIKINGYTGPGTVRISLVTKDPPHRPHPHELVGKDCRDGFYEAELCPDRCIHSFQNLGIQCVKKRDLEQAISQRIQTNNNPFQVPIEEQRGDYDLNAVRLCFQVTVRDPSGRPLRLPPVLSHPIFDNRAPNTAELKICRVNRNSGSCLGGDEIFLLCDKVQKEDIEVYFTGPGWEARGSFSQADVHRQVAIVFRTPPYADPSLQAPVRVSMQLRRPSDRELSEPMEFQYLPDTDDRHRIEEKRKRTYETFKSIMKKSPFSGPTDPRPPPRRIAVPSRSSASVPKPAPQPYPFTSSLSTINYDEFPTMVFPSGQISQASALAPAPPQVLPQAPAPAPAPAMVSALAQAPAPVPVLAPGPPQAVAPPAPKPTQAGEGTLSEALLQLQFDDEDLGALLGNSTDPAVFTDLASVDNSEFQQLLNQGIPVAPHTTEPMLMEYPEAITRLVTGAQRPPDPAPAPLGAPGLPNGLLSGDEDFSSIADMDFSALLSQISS", "assay": "Inhibition of NFkappaB p65 in human MOLM13 cells at 10 uM after 72 hrs by immunoblotting method", "format": "cell-based", "outline": "(§1)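 MOLM-13 or EOL-1 cells treated 72 h at 10 μM. Cells washed in ice-cold PBS and lysed in hypertonic NP-40 buffer (10 mM HEPES pH 7.5, 0.5 M NaCl) with protease/phosphatase inhibitors. Protein measured by BCA; SDS-PAGE onto PVDF. Probed 12 h with rabbit monoclonal NF-κB-p65 antibody, goat β-actin as loading control, then chemiluminescence. Blots representative of three independent experiments.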"}, "[33]": {"biological_target": "Transcription factor p65 (Homo sapiens) (UniProt Q04206)", "assay": "Inhibition of NFkappaB p65 in human EOL-1 cells at 10 uM after 72 hrs by immunoblotting method", "format": "cell-based", "outline": "as §1"}}, "note": "pIC50: −log10 of the molar value. Active and inactive are the calls of the source. No cut-off for these calls is given here.", "data": [{"smiles": "C=C(C)C(=O)O[C@H]1C[C@@]2(C)OC(=CC2=O)/C(C)=C\\[C@H]2OC(=O)C(=C)[C@H]12", "values": [{"measurement": "pIC50", "setting": "[1]", "value": 5.96}, {"measurement": "pIC50", "setting": "[2]", "value": 6.00}, {"measurement": "pIC50", "setting": "[3]", "value": 6.59}, {"measurement": "Activity", "setting": "[4]", "value": 0.44, "unit": "µM"}, {"measurement": "Activity", "setting": "[5]", "value": 0.59, "unit": "µM"}, {"measurement": "Activity", "setting": "[6]", "value": 92.3, "unit": "%"}, {"measurement": "Activity", "setting": "[7]", "value": 6.62, "unit": "%"}, {"measurement": "Activity", "setting": "[8]", "value": 0.097, "unit": "%"}, {"measurement": "Activity", "setting": "[9]", "value": 0.08, "unit": "%"}, {"measurement": "Activity", "setting": "[10]", "value": 86.5, "unit": "%"}, {"measurement": "Activity", "setting": "[11]", "value": 10.9, "unit": "%"}, {"measurement": "Activity", "setting": "[12]", "value": 2.42, "unit": "%"}, {"measurement": "Activity", "setting": "[13]", "value": 0.214, "unit": "%"}, {"measurement": "Activity", "setting": "[14]", "value": 1.66, "unit": "%"}, {"measurement": "Activity", "setting": "[15]", "value": 1.25, "unit": "%"}, {"measurement": "Activity", "setting": "[16]", "value": 87.1, "unit": "%"}, {"measurement": "Activity", "setting": "[17]", "value": 9.96, "unit": "%"}, {"measurement": "Activity", "setting": "[18]", "value": 97.5, "unit": "%"}, {"measurement": "Activity", "setting": "[19]", "value": 1.9, "unit": "%"}, {"measurement": "Activity", "setting": "[20]", "value": 0.568, "unit": "%"}, {"measurement": "Activity", "setting": "[21]", "value": 0.032, "unit": "%"}, {"measurement": "Activity", "setting": "[22]", "value": 92.6, "unit": "%"}, {"measurement": "Activity", "setting": "[23]", "value": 2.66, "unit": "%"}, {"measurement": "Activity", "setting": "[24]", "value": 4.42, "unit": "%"}, {"measurement": "Activity", "setting": "[25]", "value": 0.301, "unit": "%"}, {"measurement": "Activity", "setting": "[26]", "value": 25.9, "unit": "%"}, {"measurement": "Activity", "setting": "[27]", "value": 0.24, "unit": "%"}, {"measurement": "Activity", "setting": "[28]", "value": 69.1, "unit": "%"}, {"measurement": "Activity", "setting": "[29]", "value": 4.7, "unit": "%"}, {"measurement": "Activity", "setting": "[30]", "value": "Active"}, {"measurement": "Activity", "setting": "[31]", "value": "Active"}, {"measurement": "inhibition", "setting": "[32]", "value": "Active"}, {"measurement": "inhibition", "setting": "[33]", "value": "Active"}]}]}
